Laboratory results taken from ChEMBL document CHEMBL4219223, “Rational design of pyridyl derivatives of vanillin for the treatment of sickle cell disease” (2018).

Key:
[1] = biological target: T1, Hemoglobin HbA (Homo sapiens) (UniProt P69905+P68871); assay: Inhibition of sickle hemoglobin polymerization in human whole blood assessed as formation of high oxygen affinity schiff-base adducts by HPLC method; format: protein-complex assay; conditions: TDE = time-dependent effect
Outline: (§1)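 Normal donor whole blood (30% hematocrit) or purified Hb (1.56 mM) incubated with compound (0.5, 1.0, 2.0 mM) at 37°C with shaking at 140 rpm for up to 24 h. Samples taken at 0.5, 1, 2, 4, 8, 12 and 24 h and quenched with cyanoborohydride/borohydride to fix Schiff-base adducts. Adducts quantified by cation-exchange HPLC. Peak read from the %modification-vs-time curve; AUC(0–24) by linear trapezoidal rule.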

[2] = biological target: T1, Hemoglobin HbA (Homo sapiens); assay: Inhibition of sickle hemoglobin polymerization in human homozygous sickle red blood cells assessed as formation of high oxygen affinity schiff-base adducts incubated under air for 1 hr followed by 2 hrs incubation under hypoxic condition by HPLC method
Outline: (§2)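 Lysates from SS cells (20% hematocrit) exposed to 0.5, 1.0 or 2.0 mM compound, 1 h air then 2 h 4% O2 at 37°C. Cells washed in PBS and lysed hypotonically. Hb S adduct percentage taken from weak cation-exchange HPLC elution patterns (Poly CAT A column). Mean ± SD of three biological replicates.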

[3] = biological target: T1, Hemoglobin HbA (Homo sapiens); assay: Inhibition of sickle hemoglobin polymerization in human whole blood assessed as formation of high oxygen affinity schiff-base adducts at 2 mM measured up to 24 hrs by HPLC method relative to control; format: protein-complex assay; set-up: scale not given: the % may be the effect or the level left; outline: as §1
[4] = biological target: T1, Hemoglobin HbA (Homo sapiens); assay: (§3) Induction of R-state stabilization of Hb in human homozygous sickle red blood cells assessed as change in oxygen pressure at which hemolysates are 50% saturated with oxygen at 0.5 mM incubated under air for 1 hr followed by 2 hrs incubation under hypoxic condition by oxygen equilibrium curve analysis relative to control
Outline: (§4)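 SS cells (20% hematocrit) given 0.5–2.0 mM compound, 1 h in air at 37°C, then 2 h hypoxia (4% O2) at 37°C. Cells washed in PBS and lysed hypotonically. About 100 μL clarified lysate placed in 4 ml 0.1 M potassium phosphate, pH 7.0, and read on a Hemox analyzer. ΔP50 = (P50 untreated − P50 treated)/P50 untreated × 100, relative to DMSO controls. Three biological replicates.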

Erythrocyte [5] = assay: Antisickling activity in human homozygous sickle red blood cells at 1 mM incubated for 2 hrs under hypoxic condition relative to control; format: functional
Outline: (§5)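 Sickle (SS) red cell suspensions at 20% hematocrit, with or without compound (0.5, 1.0, 2.0 mM; DMSO <2% final, also in controls), held in air at 37°C for 1 h, then under 4% O2/96% N2 at 37°C for 2 h. Aliquots fixed in 2% glutaraldehyde without air exposure; sickling scored on bright-field images at 40x. Mean ± SD, three biological replicates.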

Erythrocyte [6] = assay: Antisickling activity in human homozygous sickle red blood cells at 2 mM incubated for 2 hrs under hypoxic condition relative to control; format: functional; outline: as §5
[7] = biological target: T1, Hemoglobin HbA (Homo sapiens); assay: as §3, with “1” for “0.5”; outline: as §4
[8] = biological target: T1, Hemoglobin HbA (Homo sapiens); assay: Inhibition of sickle hemoglobin polymerization in human homozygous sickle red blood cells assessed as formation of high oxygen affinity schiff-base adducts at 2 mM incubated under air for 1 hr followed by 2 hrs incubation under hypoxic condition by HPLC method relative to control; set-up: scale not given: the % may be the effect or the level left; outline: as §2
[9] = biological target: T1, Hemoglobin HbA (Homo sapiens); assay: as §3, with “2” for “0.5”; outline: as §4
[10] = biological target: T1, Hemoglobin HbA (Homo sapiens); assay: Inhibition of sickle hemoglobin polymerization in human homozygous sickle red blood cells assessed as formation of high oxygen affinity schiff-base adducts at 1 mM incubated under air for 1 hr followed by 2 hrs incubation under hypoxic condition by HPLC method relative to control; set-up: scale not given: the % may be the effect or the level left; outline: as §2
[11] = biological target: T1, Hemoglobin HbA (Homo sapiens); assay: Inhibition of sickle hemoglobin polymerization in human cell free hemoglobin matrix assessed as formation of high oxygen affinity schiff-base adducts incubated for 90 mins by HPLC method relative to control; format: protein-complex assay; set-up: scale not given: the % may be the effect or the level left
[12] = biological target: T1, Hemoglobin HbA (Homo sapiens); assay: Induction of R-state stabilization of Hb in human homozygous sickle red blood cells assessed as change in oxygen pressure at which hemolysates are 50% saturated with oxygen incubated under air for 1 hr followed by 2 hrs incubation under hypoxic condition by oxygen equilibrium curve analysis; outline: as §4
Erythrocyte [13] = assay: Antisickling activity in human homozygous sickle red blood cells incubated for 2 hrs under hypoxic condition; format: functional, cell-based; outline: as §5
Erythrocyte [14] = assay: Antisickling activity in human homozygous sickle red blood cells at 0.5 mM incubated for 2 hrs under hypoxic condition relative to control; format: functional; outline: as §5
[15] = biological target: T1, Hemoglobin HbA (Homo sapiens); assay: Inhibition of sickle hemoglobin polymerization in human homozygous sickle red blood cells assessed as formation of high oxygen affinity schiff-base adducts at 0.5 mM incubated under air for 1 hr followed by 2 hrs incubation under hypoxic condition by HPLC method relative to control; set-up: scale not given: the % may be the effect or the level left; outline: as §2
[16] = biological target: T1, Hemoglobin HbA (Homo sapiens); assay: Inhibition of sickle hemoglobin polymerization in human whole blood assessed as formation of high oxygen affinity schiff-base adducts at 2 mM measured after 24 hrs by HPLC method relative to control; format: protein-complex assay; set-up: scale not given: the % may be the effect or the level left; outline: as §1
[17] = biological target: T1, Hemoglobin HbA (Homo sapiens); assay: Inhibition of sickle hemoglobin polymerization in human cell free hemoglobin matrix assessed as formation of high oxygen affinity schiff-base adducts incubated for 60 to 90 mins by HPLC method relative to control; format: protein-complex assay; set-up: scale not given: the % may be the effect or the level left
[18] = biological target: T1, Hemoglobin HbA (Homo sapiens); assay: Inhibition of sickle hemoglobin polymerization in human whole blood assessed as formation of high oxygen affinity schiff-base adducts at 2 mM measured at 2 hrs by HPLC method relative to control; format: protein-complex assay; set-up: scale not given: the % may be the effect or the level left; outline: as §1
[19] = biological target: T1, Hemoglobin HbA (Homo sapiens); assay: Inhibition of sickle hemoglobin polymerization in human whole blood assessed as formation of high oxygen affinity schiff-base adducts at 2 mM after 2 hrs by HPLC method relative to control; format: protein-complex assay; set-up: scale not given: the % may be the effect or the level left; outline: as §1
[20] = biological target: T1, Hemoglobin HbA (Homo sapiens); assay: Inhibition of sickle hemoglobin polymerization in human whole blood assessed as formation of high oxygen affinity schiff-base adducts at 2 mM measured at 12 hrs by HPLC method relative to control; format: protein-complex assay; set-up: scale not given: the % may be the effect or the level left; outline: as §1

T1 sequence (P68871 2-147 partner limits assumed): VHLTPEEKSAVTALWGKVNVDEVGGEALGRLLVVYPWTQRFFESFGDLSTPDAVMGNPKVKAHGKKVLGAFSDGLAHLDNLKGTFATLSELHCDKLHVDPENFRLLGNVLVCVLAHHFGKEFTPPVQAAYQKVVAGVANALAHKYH
T1 sequence (P69905 2-142 limits assumed): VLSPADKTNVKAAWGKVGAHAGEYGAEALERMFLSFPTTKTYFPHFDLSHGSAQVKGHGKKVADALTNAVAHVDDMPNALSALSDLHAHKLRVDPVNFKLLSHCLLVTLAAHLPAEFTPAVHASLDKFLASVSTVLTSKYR

Activity [1] | Activity [2] | Activity [3] [%] | Activity [8] [%] | Activity [10] [%] | Activity [11] [%] | Activity [15] [%] | Activity [16] [%] | Activity [17] [%] | Activity [18] [%] | Activity [19] [%] | Activity [20] [%] | SMILES | Activity [4] [%] | inhibition at 1000 µM (Erythrocyte [5]) [%] | inhibition at 2000 µM (Erythrocyte [6]) [%] | Activity [7] [%] | Activity [9] [%] | Activity [12] | Activity (Erythrocyte [13]) | inhibition at 500 µM (Erythrocyte [14]) [%]
Tde | Dose-dependent effect | – | 79.5 | 55.3 | – | 26.3 | 45 | 100 | – | – | 50 | COc1ccc(OCc2ccccn2)c(C=O)c1 | 22 | 64.8 | 90.3 | 38.1 | 61.4 | Dose-dependent effect | Dose-dependent effect | 24.3
Tde | Dose-dependent effect | – | 12 | 5.6 | – | 3.3 | – | – | – | – | – | COc1cc(C=O)ccc1O [VANILLIN] | 1.2 | 7.3 | 7.3 | 10.6 | 21 | Dose-dependent effect | Dose-dependent effect | 4.2

More lines, now with the values behind:

SMILES | Activity [1] | Activity [2] | Activity [3] [%] | Activity [8] [%] | Activity [10] [%] | Activity [11] [%] | Activity [15] [%] | Activity [16] [%] | Activity [17] [%] | Activity [18] [%] | Activity [19] [%] | Activity [20] [%] | Activity [4] [%] | inhibition at 1000 µM (Erythrocyte [5]) [%] | inhibition at 2000 µM (Erythrocyte [6]) [%] | Activity [7] [%] | Activity [9] [%] | Activity [12] | Activity (Erythrocyte [13]) | inhibition at 500 µM (Erythrocyte [14]) [%]
COc1ccc(C=O)c(OCc2ccccn2)c1 | Tde | Dose-dependent effect | 60 | 51.6 | 24.8 | 50 | 12 | – | – | – | – | – | 8.1 | 13.5 | 51.3 | 20.9 | 34.2 | Dose-dependent effect | Dose-dependent effect | 7.6
COc1ccc(OCc2cccnc2)c(C=O)c1 | Tde | Dose-dependent effect | 25 | 100 | 79 | – | – | 25 | 100 | 50 | 50 | – | 24.8 | 59.5 | 90.5 | 49.2 | 75.8 | Dose-dependent effect | Dose-dependent effect | 14.9
COc1ccc(OCc2ccncc2)c(C=O)c1 | Tde | Dose-dependent effect | 15 | 82.5 | 58.7 | – | 32.8 | 15 | 100 | 50 | 45 | – | 7.9 | 60.4 | 85.9 | 31.5 | 55.6 | Dose-dependent effect | Dose-dependent effect | 21.7
